Measurements: article PMC4834983 (Journal of medicinal chemistry, 2015)

Assays:
Stat3:Stat3 = Stat3:Stat3 (Mus musculus, UniProt P42227); test: Cell-free EMSA, nuclear extracts pre-incubated with compound, hSIE probe; assay type: biochemical; conditions: for Stat3:Stat3/DNA-binding activity (complexation), cell-free EMSA: 5 μM, 30 min pre-incubation, NIH3T3/v-Src nuclear extracts
pYStat3 = test: Immunoblotting of pStat3 in treated U251MG cells; assay type: cell-based, human; conditions: for effect on pStat3 in treated tumor cells: 5 μM, glioma cells, immunoblotting
How it was run: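 Whole-cell lysates from U251MG cells given test compound at 5 μM for 0–24 h, or at 0–5 μM for 2 h. Immunoblotted for pY705Stat3 and total Stat3, with GAPDH as loading reference.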

U251MG cells = test: CyQuant cell proliferation assay; assay type: cell-based, human; conditions: for activity against U251MG cell growth: 5 μM; for IC50: Homo sapiens, U-251, 72 h, read-out: IC50 cell proliferation U251MG
How it was run: (§1)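 CyQuant DNA-dye proliferation assay on cultured cells after 72 h exposure to test compound. Viability expressed relative to DMSO-treated control cells.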

MDA-MB-231 cells = test: CyQuant cell proliferation assay; assay type: cell-based, human; conditions: for effect on MDA-MB-231 cell growth: 5 μM
How it was run: as §1

Stat3 = Stat3 DNA-binding activity/EMSA of nuclear extracts from treated glioma cells; assay type: cell-based, human; conditions: for effect on Stat3 DNA-binding activity in treated tumor cells: 5 μM, glioma cells, EMSA; for IC50: Homo sapiens, U-251, read-out: IC50 Stat3 DNA-binding activity in treated cells
Stat1:Stat1 = target: T1, Stat1:Stat1 (Mus musculus, UniProt P42225); test: Cell-free EMSA, EGF-stimulated NIH3T3/hEGFR nuclear extracts; assay type: biochemical; conditions: 5 μM, 30 min pre-incubation
T1 sequence (P42225 2-749 limits assumed): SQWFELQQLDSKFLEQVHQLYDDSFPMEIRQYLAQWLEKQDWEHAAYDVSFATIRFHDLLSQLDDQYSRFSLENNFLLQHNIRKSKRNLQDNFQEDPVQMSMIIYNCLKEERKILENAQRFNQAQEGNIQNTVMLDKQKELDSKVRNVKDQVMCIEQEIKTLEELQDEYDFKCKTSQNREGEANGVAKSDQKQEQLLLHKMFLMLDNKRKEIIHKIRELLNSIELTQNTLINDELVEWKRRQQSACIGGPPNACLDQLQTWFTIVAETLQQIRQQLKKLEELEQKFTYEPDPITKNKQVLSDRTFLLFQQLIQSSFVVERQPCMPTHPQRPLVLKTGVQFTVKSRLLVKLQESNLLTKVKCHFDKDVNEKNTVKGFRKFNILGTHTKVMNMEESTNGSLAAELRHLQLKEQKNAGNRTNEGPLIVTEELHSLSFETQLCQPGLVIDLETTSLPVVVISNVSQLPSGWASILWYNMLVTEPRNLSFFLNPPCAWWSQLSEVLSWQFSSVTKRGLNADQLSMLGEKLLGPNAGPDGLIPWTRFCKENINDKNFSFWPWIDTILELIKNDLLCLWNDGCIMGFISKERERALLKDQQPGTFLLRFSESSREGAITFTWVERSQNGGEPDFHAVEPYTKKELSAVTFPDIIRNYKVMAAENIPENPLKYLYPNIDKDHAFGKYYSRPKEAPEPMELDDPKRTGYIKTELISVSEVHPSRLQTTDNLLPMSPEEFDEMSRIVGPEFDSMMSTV
How it was run: (§2)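 Nuclear extracts from EGF-stimulated NIH3T3/hEGFR fibroblasts, containing active Stat1, Stat3 and Stat5, preincubated with 5 μM test compound for 30 min at room temperature. Then incubated 30 min with 32P-labelled probe before EMSA: hSIE (Stat1/Stat3 binding) or MGFe (bovine β-casein element; Stat1/Stat5 binding). STAT:DNA bands quantified as percent of control.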

SF295 cells = test: CyQuant cell proliferation assay; assay type: cell-based; conditions: Homo sapiens, SF-295, 72 h, read-out: IC50 cell proliferation SF295
How it was run: as §1

U373MG cells = test: CyQuant cell proliferation assay; assay type: cell-based; conditions: Homo sapiens, U373 MG, 72 h, read-out: IC50 cell proliferation U373MG
How it was run: as §1

MCF-7 cells = test: CyQuant cell proliferation assay; assay type: cell-based; conditions: Homo sapiens, MCF7, 72 h, read-out: IC50 cell proliferation MCF-7
How it was run: as §1

Stat5:Stat5 = test: Cell-free EMSA, EGF-stimulated NIH3T3/hEGFR nuclear extracts, MGFe probe; assay type: biochemical, mouse; conditions: 5 μM, 30 min pre-incubation
How it was run: as §2

Sequence of Stat3:Stat3 (P42227 2-770 limits assumed): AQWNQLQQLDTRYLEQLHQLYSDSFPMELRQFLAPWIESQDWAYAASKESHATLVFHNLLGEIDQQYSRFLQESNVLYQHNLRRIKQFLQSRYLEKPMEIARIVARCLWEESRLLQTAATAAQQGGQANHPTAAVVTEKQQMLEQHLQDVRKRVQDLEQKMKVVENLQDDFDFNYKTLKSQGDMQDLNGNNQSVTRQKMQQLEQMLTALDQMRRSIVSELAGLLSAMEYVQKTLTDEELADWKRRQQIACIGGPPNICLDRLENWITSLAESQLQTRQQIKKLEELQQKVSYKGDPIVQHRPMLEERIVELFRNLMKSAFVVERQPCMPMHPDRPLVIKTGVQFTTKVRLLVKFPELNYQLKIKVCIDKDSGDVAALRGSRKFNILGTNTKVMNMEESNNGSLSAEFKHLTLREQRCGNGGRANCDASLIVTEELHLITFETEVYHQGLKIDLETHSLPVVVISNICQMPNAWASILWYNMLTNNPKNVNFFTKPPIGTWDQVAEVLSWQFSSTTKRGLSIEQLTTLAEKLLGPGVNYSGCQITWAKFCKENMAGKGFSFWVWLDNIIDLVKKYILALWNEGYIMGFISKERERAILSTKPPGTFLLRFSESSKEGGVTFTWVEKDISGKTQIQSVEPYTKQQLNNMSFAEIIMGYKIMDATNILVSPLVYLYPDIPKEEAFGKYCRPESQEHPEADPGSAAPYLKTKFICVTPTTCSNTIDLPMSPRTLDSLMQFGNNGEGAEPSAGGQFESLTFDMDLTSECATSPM

Structure (SMILES)	Stat3:Stat3/DNA-binding activity (complexation), cell-free EMSA (Stat3:Stat3)	effect on pStat3 in treated tumor cells (pYStat3)	activity against U251MG cell growth (U251MG cells)	effect on Stat3 DNA-binding activity in treated tumor cells (Stat3)	other results
C=C(C)C(=O)O[C@H]1C[C@@H](C)[C@]2(OC)CC[C@](C)(/C=C3/OC(=O)C(CO)=C31)O2 [Compound 28]	only weakly inhibited	little impact	–	–	–
C=C(C)C(=O)O[C@H]1C[C@@H](C)[C@]2(O)CC[C@](C)(/C=C3/OC(=O)C(CO)=C31)O2 [Compound 18]	only weakly inhibited	little impact	–	–	–
C[C@@H]1C[C@H](O)C2=C(COC(=O)/C=C/c3ccc(C(F)(F)F)cc3)C(=O)O/C2=C/[C@@]2(C)CC[C@]1(O)O2 [Compound 35]	diminished	–	retained or improved the inhibitory potency	–	–
CCC(C)C(=O)OCC1=C2/C(=C\[C@@]3(C)CC[C@](O)(O3)[C@H](C)C[C@@H]2O)OC1=O (stereo partly drawn) [Compound 29]	moderate inhibitory effects	little effect	weakly-active or inactive	–	–
C[C@@H]1C[C@H](O)C2=C(COC(=O)/C=C/c3ccc(F)cc3)C(=O)O/C2=C/[C@@]2(C)CC[C@]1(O)O2 [Compound 34]	diminished	–	retained or improved the inhibitory potency	–	effect on MDA-MB-231 cell growth (MDA-MB-231 cells): strongly inhibited
CC(C)=CC(=O)OCC1=C2/C(=C\[C@@]3(C)CC[C@](O)(O3)[C@H](C)C[C@@H]2O)OC1=O [Compound 32]	diminished	moderate effect	weakly-active or inactive	–	–
C/C=C(\C)C(=O)O[C@H]1C[C@@H](C)[C@]2(OC)CC[C@](C)(/C=C3/OC(=O)C(COC(=O)/C=C/c4ccccc4)=C31)O2 [Compound 40]	moderate inhibitory effects	–	retained or improved the inhibitory potency	–	effect on MDA-MB-231 cell growth (MDA-MB-231 cells): strongly inhibited
C[C@@H]1C[C@H](O)C2=C(COC(=O)/C=C/c3ccccc3)C(=O)O/C2=C/[C@@]2(C)CC[C@]1(O)O2 [Compound 30]	diminished	suppressed	retained or improved the inhibitory potency	suppressed	IC50 (Stat3): 0.5 to 2.5 µM; IC50 (U251MG cells): 1 to 1.2 µM
CCCC(CCC)C(=O)OCC1=C2/C(=C\[C@@]3(C)CC[C@](O)(O3)[C@H](C)C[C@@H]2O)OC1=O [Compound 37]	diminished	–	retained or improved the inhibitory potency	–	effect on MDA-MB-231 cell growth (MDA-MB-231 cells): strongly inhibited
CC(C)=CCC/C(C)=C/C(=O)OCC1=C2/C(=C\[C@@]3(C)CC[C@](O)(O3)[C@H](C)C[C@@H]2O)OC1=O [Compound 31]	diminished	suppressed	retained or improved the inhibitory potency	suppressed	effect on Stat1:Stat1 activity, cell-free EMSA (Stat1:Stat1): moderate effect; IC50 (Stat3): 0.5 to 2.5 µM; IC50 (U251MG cells): 1 to 1.2 µM
C=C(C)C(=O)O[C@H]1C[C@@H](C)[C@]2(O)CC[C@](C)(/C=C3/OC(=O)C(COC(C)=O)=C31)O2 [Compound 7]	diminished	strongly inhibited	–	strongly inhibited	effect on Stat1:Stat1 activity, cell-free EMSA (Stat1:Stat1): weak effects; IC50 (SF295 cells): 7.4 to 18.3 µM; IC50 (U373MG cells): 6.6 to 8.2 µM; IC50 (MDA-MB-231 cells; Homo sapiens, MDA-MB-231, 72 h, read-out: IC50 cell proliferation MDA-MB-231): 5.2 to 9.1 µM; IC50 (MCF-7 cells): 4.8 to 9.6 µM; effect on Stat5:Stat5 activity, cell-free EMSA (Stat5:Stat5): weak effects
C/C=C(\C)C(=O)O[C@H]1C[C@@H](C)[C@]2(O)CC[C@](C)(/C=C3/OC(=O)C(CO)=C31)O2 [Compound 8]	only weakly inhibited	little impact	–	–	–
C=C1C(=O)O[C@H]2[C@H]1CC/C(C)=C/CC[C@@]1(C)O[C@@H]21 [parthenolide, reference compound]	–	–	–	–	cell growth activity, control compounds (U251MG cells; panel of cell lines, Fig. S5E(i)): poorly-active or non-specific in activity; Stat3 activity in tumor cells, control compounds (pYStat3; Fig. S5E(ii)): did not inhibit
C[C@@H]1C[C@H](O)C2=C(CO)C(=O)O/C2=C/[C@@]2(C)CC[C@]1(O)O2 [Compound 14]	only weakly inhibited	little impact	–	–	–
C[C@@H]1C[C@H](O)C2=C(COC(=O)CCc3ccccc3)C(=O)O/C2=C/[C@@]2(C)CC[C@]1(O)O2 [Compound 36]	diminished	suppressed	retained or improved the inhibitory potency	suppressed	IC50 (Stat3): 0.5 to 2.5 µM; IC50 (U251MG cells): 1 to 1.2 µM
C/C=C(/C)C(=O)O[C@H]1C[C@@H](C)[C@]2(O)CC[C@](C)(/C=C3/OC(=O)C(CO)=C31)O2 [Compound 19]	only weakly inhibited	little impact	–	–	–
CCN1C(=O)C=CC1=O [NEM, N-ethylmaleimide, reference compound]	–	–	–	–	Stat3:Stat3/DNA complexation, dose-dependent (Stat3:Stat3; Fig. S3B): inhibits
C/C=C(\C)C(=O)OCC1=C2/C(=C\[C@@]3(C)CC[C@](OC)(O3)[C@H](C)C[C@@H]2OC(=O)/C(C)=C/C)OC1=O [Compound 39]	diminished	suppressed	retained or improved the inhibitory potency	suppressed	IC50 (Stat3): 0.5 to 2.5 µM; effect on MDA-MB-231 cell growth (MDA-MB-231 cells): strongly inhibited
C/C(=C\CO)C(=O)O[C@H]1C[C@@H](C)[C@]2(O)CC[C@](C)(/C=C3/OC(=O)C(CO)=C31)O2 [Compound 21]	only weakly inhibited	little impact	–	–	–
CC(C)=CCCC(C)CC(=O)OCC1=C2/C(=C\[C@@]3(C)CC[C@](O)(O3)[C@H](C)C[C@@H]2O)OC1=O (stereo partly drawn) [Compound 33]	diminished	suppressed	retained or improved the inhibitory potency	suppressed	IC50 (Stat3): 0.5 to 2.5 µM; IC50 (U251MG cells): 1 to 1.2 µM
